The list is not random: actives were taken first. Their share in the collection is about 2%.
LMPTP inh: blocks human LMPTP phosphatase. P24666. recombinant LMPTP-A, OMFP fluorogenic substrate, fluorescence intensity. inhibition, % at 20 µM. hit rate 0.22% among 360,000;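 active = compounds that cut the enzyme signal by at least half of the control window in the single-dose screen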
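Test system: LMPTP-A, protein tyrosine phosphatase of low molecular weight; Input: 0.625 nM enzyme; Incubation: 50 min dark incubation at room temperature; Signal: endpoint fluorescence intensity from OMFP dephosphorylation; Read-out basis: % inhibition versus control wells.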
DNMT1 inh: inhibitors of human DNMT1 | P26358 | DNMT1 molecular beacon, Hinp1I cleavage, fluorescence | inhibition (reported as % activation of signal), % at 10 µM | hit rate 0.83% among 360,000 | AID 588458; in the data active = inhibition above about 50%
STEP block: inhibitors of human striatal-enriched phosphatase STEP. P54829. recombinant STEP, OMFP fluorogenic substrate, fluorescence. inhibition, % at 20 µM. hit rate 0.25% among 360,000. AID 588621;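 active = inhibition at 20 µM, scaled per plate between control wells, above about 37%, limit read from the data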
Target sequence (P54829 whole entry, looked up): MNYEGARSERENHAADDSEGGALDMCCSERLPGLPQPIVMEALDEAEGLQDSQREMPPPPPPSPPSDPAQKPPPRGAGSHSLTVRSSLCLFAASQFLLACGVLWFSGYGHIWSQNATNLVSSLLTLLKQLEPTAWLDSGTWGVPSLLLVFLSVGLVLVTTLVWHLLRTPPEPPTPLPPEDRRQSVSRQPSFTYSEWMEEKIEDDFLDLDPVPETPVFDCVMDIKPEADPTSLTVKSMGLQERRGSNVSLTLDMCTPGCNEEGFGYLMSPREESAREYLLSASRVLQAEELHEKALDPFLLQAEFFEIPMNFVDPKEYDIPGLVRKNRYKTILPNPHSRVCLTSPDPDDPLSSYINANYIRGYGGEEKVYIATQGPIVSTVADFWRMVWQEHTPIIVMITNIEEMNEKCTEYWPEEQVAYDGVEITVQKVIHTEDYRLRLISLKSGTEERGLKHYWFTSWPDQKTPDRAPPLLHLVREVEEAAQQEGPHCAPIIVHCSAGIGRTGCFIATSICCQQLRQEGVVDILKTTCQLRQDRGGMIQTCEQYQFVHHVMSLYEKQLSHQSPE
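System: STEP (striatal-enriched tyrosine phosphatase) enzyme, cell-free; medium: Bis-Tris pH 6.0 buffer with DTT, detergent; dosing: 20 µM, 1% DMSO; times: reaction 20 min, ambient temperature; detection: fluorescence, 480/540 nm; read-out basis: normalized % inhibition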
Scp-1 inhibitor: Scp-1 (human) phosphatase inhibition | hit rate 0.88% among 340,000 | Q9GZU7 | Recombinant Scp1, phosphopeptide, malachite green phosphate absorbance | inhibition, % at 20 µM;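 active = inhibition above about 50% at 20 µM, limit read from the data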
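Test system: SCP-1 phosphatase catalytic domain, residues 76-261 | Compound dosing: One concentration, 20 µM, with 1.0% DMSO | Schedule: 45 min room-temperature reaction, 5 min colour, 30 min stabiliser | Detection: Absorbance at 630 nm | Read-out basis: % inhibition of SCP-1 phosphate liberation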
Rpn11 inh: inhibitors of human proteasome Rpn11 | AID 588493 | inhibition, % at 20 µM | hit rate 0.59% among 360,000 | human 26S proteasome, Ub4-pepOG fluorescence polarization; 20S core pre-blocked with epoxomicin | O00487;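 active = inhibition at 20 µM, scaled to each plate's controls, above about 33%, limit read from the data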
Scp-1 conf: Scp-1 (human) inhibition, single-dose confirmed; shares compounds with Scp-1 inhibitor; recombinant SCP-1 catalytic domain, phosphate release, malachite green absorbance; inhibition, % at 20 µM; hit rate 61% among 2,500
MG interference: counter-screen for Scp-1 inhibitors: colorimetric interference. shares compounds with Scp-1 inhibitor. Colorimetric interference counterscreen, malachite green absorbance 630 nm. apparent inhibition (interference), % at 20 µM. 2,500 tested, under 10 active;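 also: compounds added after enzyme reaction finished so only phosphate colour detection is probed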
Scp-1 Tm shift: Scp-1 (human) binding by thermal shift; shares compounds with Scp-1 inhibitor; thermal shift relative to vanadate control, % at 40 µM; hit rate 25% among 1,500; AID 540329; Recombinant SCP1, Sypro Orange thermal shift Tm;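 active = substances whose mean melting-temperature shift, as a percentage of the reference inhibitor's shift, reaches about 5.3%, limit read from the data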
Each line names hits and unclear results; the compound was inactive in the other large screens (follow-up assays come after a bar, where shown); ! = not active in a repeat.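 The calls were made as follows, unless noted: active = inhibition of at least 30% at 20 µM; inactive = the rest.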

CCS(=O)(=O)C1=NN2C(=N)/C(=C\c3ccc(OCCOc4cccc(OC)c4)c(OC)c3)C(=O)N=C2S1	Scp-1 inhibitor 67 | Scp-1 conf 65 | MG interference inactive | Scp-1 Tm shift 11
C[C@H](CO)N1C[C@H](C)[C@@H](CN(C)Cc2ccc(-c3ccccc3)cc2)Oc2c(NS(=O)(=O)c3cn(C)cn3)cccc2C1=O	Scp-1 inhibitor 69 | Scp-1 conf inactive | MG interference inactive
Oc1ccc(N=Nc2c(O)ccc3ccccc23)cc1	none
CCOC(=O)c1ccc(NC(=O)CSc2nnc(-c3cccs3)n2C)cc1	Scp-1 inhibitor 105.0 | Scp-1 conf inactive | MG interference inactive
CN(C)c1ccc(/C=N/NC(=O)C2COc3ccccc3O2)o1 (stereo unspecified)	none
COc1ccccc1NC(=O)/C(N=Nc1ccc(C)c(S(=O)(=O)Nc2ccccc2Cl)c1)=C(\C)O	Scp-1 inhibitor 50 | Scp-1 conf inactive | MG interference inactive
Cc1ccc(C(=O)O)cc1NC(=S)NC(=O)c1ccc(COc2ccccc2)cc1	Scp-1 inhibitor 50 | Scp-1 conf 37 | MG interference inactive | Scp-1 Tm shift inactive
Cc1ccc(S(=O)c2ccc([N+](=O)[O-])c3nonc23)cc1 (stereo unspecified)	none (no result: Scp-1 inhibitor)
COc1cccc(OCC(=O)NNC(=O)C(=O)Nc2ccc(OC)cc2OC)c1	none
COc1ccc(-c2nnc(SCC(=O)NC3CCCCC3)n2N)cc1	none
C[C@H](CO)N1C[C@H](C)[C@@H](CN(C)S(C)(=O)=O)Oc2c(NC(=O)c3ccncc3)cccc2C1=O	Scp-1 inhibitor 55 | Scp-1 conf inactive | MG interference inactive
Cc1c(C(=O)Nc2ccc(F)cc2)cn2c(nc3ccccc32)c1C#N	none
C=C[C@]1(C)C=C2CCC3[C@](C)(CCC[C@@]3(C)C(=O)O)C2CC1 (stereo partly specified)	none
On1nnc2cc(C(F)(F)F)ccc21	none
O=C(NN=Cc1ccccc1C(=O)O)c1cccc(S(=O)(=O)Nc2cccc(C(F)(F)F)c2)c1	none
CCCn1c(NC(=O)c2ccco2)nc2ccccc21	none
Cc1cc(C)c2c(n1)SCC(=O)N2CC(=O)Nc1c(C)cccc1C	Scp-1 inhibitor 52 | Scp-1 conf inactive | MG interference inactive
CN(C)CCOc1ncnc2c1oc1ccccc12	none
Cc1ccc([N+](=O)[O-])cc1-c1ccc(/C=N/NC(=O)c2cc3c(ccc4ccccc43)o2)o1	none
Cc1ccc(C(=O)NNC(=O)c2ccc3ccccc3c2O)cc1	Scp-1 inhibitor 75 | Scp-1 conf 56 | MG interference inactive | Scp-1 Tm shift inactive
CCn1c(/C=C/c2cc[n+](C)cc2)nc2ccccc21	Scp-1 inhibitor 102 | Scp-1 conf inactive | MG interference inactive
O=C1NC(=O)C(c2ccccc2)(c2ccccc2)N1	Scp-1 inhibitor 85! | Scp-1 conf inactive | MG interference inactive
Cc1cc(OCC[N+]2(C)CCCCC2)nc2ccccc12	Scp-1 inhibitor 102 | Scp-1 conf 90 | MG interference inactive | Scp-1 Tm shift inactive
NC(=O)c1cc(S(=O)(=O)NCc2ccc(Br)cc2)cs1	none | Scp-1 conf inactive | MG interference inactive
C[C@H](CO)N1C[C@H](C)[C@@H](CN(C)Cc2ccc(C(=O)O)cc2)Oc2c(NS(=O)(=O)c3cccs3)cccc2C1=O	Scp-1 inhibitor 50 | Scp-1 conf inactive | MG interference inactive
Cc1cccc(C)c1NC(=O)CN(C)C(=O)c1cccc(-n2cccc2)c1	Scp-1 inhibitor 68 | Scp-1 conf 46 | MG interference inactive | Scp-1 Tm shift inactive
COc1ccc(NC(=O)N(C)C[C@H]2Oc3c(NC(=O)C4CC4)cccc3C(=O)N([C@H](C)CO)C[C@@H]2C)cc1	none
Cc1cccc(C(=O)Nc2ccc(C(=O)N/N=C/c3cccnc3)cc2)c1	none
CCOC(=O)C1=C(C)Nc2ccccc2N/C1=N\S(=O)(=O)c1cc(C(=O)O)ccc1Cl	Scp-1 inhibitor 50 | Scp-1 conf 41 | MG interference inactive | Scp-1 Tm shift inactive
COc1cccc(OC)c1Nc1nc(C)nc2c1nnn2Cc1ccccc1Cl	none
CCN(CC)c1ccc(/C=N/NC(=O)c2cccc(S(=O)(=O)Nc3ccccc3OC)c2)c(O)c1	none (not shown: Rpn11 inh)
Cc1c(CCC(=O)O)c(=O)oc2c(C)c3occ(-c4ccc(Br)cc4)c3cc12	LMPTP inh 90, Scp-1 inhibitor 67 | Scp-1 conf 66 | MG interference inactive | Scp-1 Tm shift inactive
N#CC1=C(N)n2c(s/c(=C\c3ccco3)c2=O)=C(C#N)C1c1ccco1 (stereo unspecified)	DNMT1 inh 95.0, Scp-1 inhibitor 63.1 | Scp-1 conf 70.8 | MG interference inactive | Scp-1 Tm shift 17.6
CCCCc1c(CCC)c(=N)c2ccccc2n1C	Scp-1 inhibitor 91 | Scp-1 conf inactive | MG interference inactive
Cc1cc(C)c(NC(=S)N(CCN(C)C)Cc2cccs2)c(C)c1	none
CCCCNC(=O)c1nc(C2CCN(S(=O)(=O)c3ccc(F)c(F)c3)CC2)oc1-c1ccccc1	none (no result: Scp-1 inhibitor)
C[C@H](CO)N1C[C@H](C)[C@@H](CN(C)Cc2ccc3c(c2)OCO3)Oc2c(NS(=O)(=O)c3cn(C)cn3)cccc2C1=O	none
Cc1ccc(-c2cc(C(=O)Nc3cccnc3)c3ccccc3n2)o1	DNMT1 inh 51, Scp-1 inhibitor 60 | Scp-1 conf 57 | MG interference inactive | Scp-1 Tm shift 5.7
Cc1cc(NC(=O)c2ccc(C)c([N+](=O)[O-])c2)no1	none
COc1ccc(NC(=O)C2Cc3cccc(OC)c3O/C2=N\O)cc1 (stereo unspecified)	none
COc1ccc(/C=C/C(=O)NC(=S)Nc2cc([N+](=O)[O-])ccc2O)cc1OC	LMPTP inh 56, STEP block 62, Scp-1 inhibitor 80 | Scp-1 conf 54 | MG interference inactive | Scp-1 Tm shift 5.7
O=C(CSc1n[nH]c(-c2ccncc2)n1)Nc1ccc(Cl)c(Cl)c1	Scp-1 inhibitor 52 | Scp-1 conf inactive | MG interference inactive
Cc1ccc(S(=O)(=O)N[C@H](C(=O)OCC(=O)NC(=O)NCc2ccco2)C(C)C)cc1	Scp-1 inhibitor 62 | Scp-1 conf inactive | MG interference inactive
